Results published in ChEMBL document CHEMBL1123606, “1,3-Diarylpyrazolo[4,5-c]- and -[5,4-c]quinolin-4-ones. 4. Synthesis and specific inhibition of benzodiazepine receptor binding” (J Med Chem, 1987).

Organism: Bos taurus
Experiment: Displacement of 3[H]Flunitrazepam from GABA-A central benzodiazepine receptor of bovine brain membranes at 34 uM
Assay type: cell membranes
Outline: (§1)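 A single-concentration screen against specific [3H]flunitrazepam (0.6 nM) binding to bovine brain membranes (0.4–0.5 mg protein). Incubation was in 50 mM Tris-HCl at 0 °C for 90 min, with compounds added in ethanol. Diazepam at 10 μM defined nonspecific binding. Bound ligand was collected by rapid glass-fibre filtration and counted by scintillation. Percent inhibition is given as means ± SEM of five determinations.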

Structure (SMILES) | inhibition
Oc1nc2ccccc2c2c(-c3ccccc3)nn(-c3ccccc3)c12 | 10%
Oc1nc2ccccc2c2c(-c3ccccc3)nn(-c3cccc(Cl)c3)c12 | 8%

Organism: Bos taurus
Experiment: Displacement of 3[H]Flunitrazepam from GABA-A central benzodiazepine receptor of bovine brain membranes at 3.4 uM
Assay type: cell membranes
Outline: as §1

Structure (SMILES) | inhibition
Cn1c(=O)c2c(c(-c3ccccc3)nn2-c2ccccc2)c2ccccc21 | 21%

Target: not listed separately
Experiment: Displacement of 3[H]Flunitrazepam from GABA-A central benzodiazepine receptor of bovine brain membranes
Assay type: cell membranes, Bos taurus
Outline: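 Bovine brain membranes (0.4–0.5 mg protein) were incubated in triplicate with 0.6 nM [3H]flunitrazepam in 50 mM Tris-HCl at 0 °C for 90 min. Displacers were added in ethanol, at seven concentrations each. Nonspecific binding was defined with 10 μM diazepam. Samples were diluted with cold buffer, filtered on glass fibre and counted by scintillation. IC50 was taken from log-probit analysis; values are means ± SEM of seven determinations.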

Structure (SMILES) | IC50
Cn1c(=O)c2c(-c3ccccc3)nn(-c3ccccc3)c2c2ccccc21 | 3.1 µM
O=C1C2C=Nc3ccccc3C2=NN1c1ccccc1 (stereo not given) [CGS-8216] | 0.0004 µM
COc1ccc(-n2nc3c4ccccc4[nH]cc-3c2=O)cc1 | 0.0001 µM
Cn1c(=O)c2c(-c3ccccc3)nn(-c3ccc(Cl)cc3)c2c2ccccc21 | 1.16 µM
Oc1nc2ccccc2c2c1c(-c1ccccc1)nn2-c1cccc(Cl)c1 | 3 µM
Oc1nc2ccccc2c2c1c(-c1ccccc1)nn2-c1cccc(Br)c1 | 1.5 µM
Cc1ccc(-n2nc(-c3ccccc3)c3c(=O)n(C)c4ccccc4c32)cc1 | 1.1 µM
Cc1ccc(-n2nc(-c3ccccc3)c3c(O)nc4ccccc4c32)cc1 | 39 µM
CN1C(=O)CN=C(c2ccccc2)c2cc(Cl)ccc21 [DIAZEPAM] | 2.5e-05 µM
Cc1cccc(-n2nc(-c3ccccc3)c3c(=O)n(C)c4ccccc4c32)c1 | 0.09 µM
O=C1C2C=Nc3ccccc3C2=NN1c1ccc(Cl)cc1 (stereo not given) [CGS-9896] | 0.0006 µM
Cn1c(=O)c2c(-c3ccccc3)nn(-c3cccc(Br)c3)c2c2ccccc21 | 0.1 µM
Cn1c(=O)c2c(-c3ccccc3)nn(-c3cccc(Cl)c3)c2c2ccccc21 | 0.07 µM
CNC1=Nc2ccc(Cl)cc2C(c2ccccc2)=[N+]([O-])C1 [CHLORDIAZEPOXIDE] | 0.00079 µM
Cc1cccc(-n2nc(-c3ccccc3)c3c(O)nc4ccccc4c32)c1 | 3 µM
Oc1nc2ccccc2c2c1c(-c1ccccc1)nn2-c1ccccc1 | 21 µM
Oc1nc2ccccc2c2c1c(-c1ccccc1)nn2-c1ccc(Cl)cc1 | 30 µM
